Screening results deposited in PubChem by several laboratories.
Compounds with a hit are over-represented: about 3.8% of the library has one in this group of screens.
Beta2AR agonist: agonists of human beta-2 adrenergic receptor inducing internalization | Am2.2-beta2AR cells, FAP receptor internalization, flow cytometry | response, % (no concentration beside the values) | hit rate 0.43% among 340,000 | AID 504454;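 active = response above a set limit, near 3 SD of response in nonfluorescent compounds, cut at about 42% in these data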
Target sequence (P07550 whole entry, looked up): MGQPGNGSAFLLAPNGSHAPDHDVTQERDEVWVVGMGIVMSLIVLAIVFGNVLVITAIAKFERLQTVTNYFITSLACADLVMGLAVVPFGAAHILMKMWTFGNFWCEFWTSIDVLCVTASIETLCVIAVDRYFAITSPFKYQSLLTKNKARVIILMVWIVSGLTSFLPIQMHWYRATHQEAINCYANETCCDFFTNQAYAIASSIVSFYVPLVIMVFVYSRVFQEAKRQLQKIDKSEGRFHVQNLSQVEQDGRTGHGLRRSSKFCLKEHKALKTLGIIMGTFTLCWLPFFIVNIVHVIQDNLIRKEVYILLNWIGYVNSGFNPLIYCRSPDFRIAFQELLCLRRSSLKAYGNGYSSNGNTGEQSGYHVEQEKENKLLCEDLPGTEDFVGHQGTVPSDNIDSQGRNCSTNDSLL
V-ATPase pHluor: alters yeast V-ATPase proton transport. S. cerevisiae, pHLuorin cytosolic pH fluorescence. response, % at 10 µM. hit rate 0.37% among 350,000; in the data active = response mostly above about 7.3%, no sharp cut-off; inactive = mostly below about 5.4%; also: actives read high
rCAG RNA binder: binds r(CAG) RNA repeats; hit rate 1.3% among 370,000; AID 651821; r(CAG) RNA repeat, TO-PRO-1 dye displacement fluorescence; inhibition, % at 3 µM;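 active = inhibition above the plate cutoff, the mean of all test compounds on that plate plus 3 SD, cut at about 35% in these data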;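 also: higher means more dye released from RNA so lower well fluorescence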
Granule exo inh: lytic granule exocytosis inhibition; TALL-104 LAMP-1 surface exposure, flow cytometry; cells stimulated with thapsigargin and PMA; inhibition, % at 10 µM; hit rate 0.66% among 360,000; AID 651702;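 active = inhibition above about 55%, limit read from the data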
T cell modulator: T cell immune modulators affecting CD8 T cell-vesicle binding | 2C CD8+ T cell-vesicle binding, flow cytometry; hits give low values | response (vesicle binding), % at 7 µM | hit rate 0.068% among 330,000;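 active = response, share of CD8 T cells binding vesicles, and their 90th percentile fluorescence all below set limits, cut at about 80% in these data, passing the limit was not always enough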;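 also: values below 100% mean blocked vesicle binding to the CD8+ T cells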
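Material: murine 2C transgenic CD8+ T lymphocytes / Also added: QL9-peptide-loaded Drosophila micro-vesicles bearing Ld, ICAM-1 and B7-1 / Schedule: binding step 1.5 h, 37 °C, antibody labelling 20 min, ice / Signal: flow cytometry, PE anti-B7-1 (FL2) versus Alexa647 anti-CD8 (FL8), PFA-fixed / Evaluation: percent CD8+ FL2 mean versus row control / Benchmarks: naked versus QL9-loaded vesicles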
MPTP block: permeability transition pore inhibition. isolated mouse mitochondria, Ca2+ swelling absorbance, 30 min. inhibition, % at 10 µM. hit rate 1.4% among 360,000. AID 602449;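 active = inhibition of 50% or more, scaled per plate between neutral and stimulator controls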
Large screens that a line does not name were inactive.

CN(C)c1ccc(/C=C2/C(=O)NC(=O)N(CCc3ccc(F)cc3)C2=O)cc1	none
CCCCCCCCn1sccc1=O	V-ATPase pHluor 37
C/C(=N\NC(=O)c1ccccc1O)c1c(O)n(Cc2ccccc2)c(=O)[nH]c1=O	rCAG RNA binder 86
CC(=O)OC(C)(C)/C=C/C(=O)[C@](C)(O)C1[C@H](O)C[C@@]2(C)C3CC=C4C(C[C@H](O)C(=O)C4(C)C)[C@]3(C)C(=O)C[C@]12C (stereo partly specified)	Beta2AR agonist 66 (no result: rCAG RNA binder)
Cc1ccc([C@@H]2C[C@H]3[C@@H](CN2S(=O)(=O)c2ccc(Cl)cc2)C(=O)C[C@@H](c2ccccc2F)N3S(=O)(=O)c2ccc(C)cc2)cc1	none (no result: Beta2AR agonist, T cell modulator)
CN1C(=O)C(=Cc2ccc(Sc3ccccc3)o2)C(=O)N(C)C1=O	none
O=C1NC(=O)C(=Cc2ccc(-c3ccc(F)cc3O)o2)C(=O)N1	Beta2AR agonist 42
C=C1C(=O)O[C@@H]2C[C@@H](C)[C@@H]3C=CC(=O)[C@@]3(C)[C@@H](OC(=O)CC(=O)O[C@H]3[C@@H]4C(=C)C(=O)O[C@@H]4C[C@@H](C)[C@@H]4C=CC(=O)[C@]43C)[C@H]12	Beta2AR agonist 48
Cc1ccc(/C=C2\C(=O)NC(=O)N(CCc3ccc(F)cc3)C2=O)o1	none
CN(C)c1ccc(/C=C2\C(=O)NC(=O)N(Cc3ccc(F)cc3)C2=O)cc1	none
O=C1NC(=O)N(Cc2ccc(F)cc2)C(=O)/C1=C/c1cccs1	Granule exo inh 56
CC(C)C(C(=O)NC(C)(C)C)N1C(=O)CN=C(c2ccccc2)c2ccccc21 (stereo unspecified)	none (no result: Beta2AR agonist, V-ATPase pHluor, Granule exo inh, T cell modulator, MPTP block)
O=C1NC(=O)N(CCc2ccc(F)cc2)C(=O)/C1=C\C=C\c1ccccc1	Granule exo inh 66 (no result: T cell modulator)
CC1CCN(S(=O)(=O)c2ccc(NN=C(C#N)C#N)cc2)CC1	none (no result: Beta2AR agonist, V-ATPase pHluor, rCAG RNA binder, Granule exo inh, MPTP block)
COC(=O)C1CN(C#N)N(c2ccc(Cl)cc2)C12c1ccccc1-c1ccccc12 (stereo unspecified)	Granule exo inh 69 (no result: rCAG RNA binder)
CC1=Nc2ccccc2/C1=C/c1c(O)[nH]c(=O)[nH]c1=O	none
CC(C)(O)/C=C/C(=O)C(C)(O)C1C(O)CC2(C)C3CC=C4C(C=C(O)C(=O)C4(C)C)C3(C)C(=O)CC12C (stereo unspecified)	Beta2AR agonist 42 (no result: T cell modulator)
CN1C(=O)/C(=C/c2ccc(Cl)s2)C(=O)NC1=S	V-ATPase pHluor 25
Cc1cc(N2CCNC[C@H]2C)ccc1N1CC[C@H](O)C1	none (no result: Beta2AR agonist, V-ATPase pHluor, Granule exo inh, T cell modulator, MPTP block)
COC(=O)C1=C[C@H]([C@@H](C)[C@H](OC)c2ccccc2Br)[C@@H]2[C@H]1c1ccccc1N2C	none (no result: Beta2AR agonist, V-ATPase pHluor, Granule exo inh, T cell modulator, MPTP block)
O=c1c2ccccc2nc(-c2ccccc2)n1-c1ccccc1	none
O=C1NC(=O)C(=Cc2ccc(-c3ccc(S(=O)(=O)N4CCOCC4)cc3)o2)C(=O)N1	none
CC(C)(C)NC(=O)C1CN=C(c2ccccc2)c2cc(Cl)ccc2N1C(=O)C1CCC1 (stereo unspecified)	none (no result: Beta2AR agonist, V-ATPase pHluor, Granule exo inh, T cell modulator, MPTP block)
O=c1c2ccccc2[se]n1-c1ccccc1	Granule exo inh 82
N#CCC[C@@H]1CC[C@]2(CCCN(Cc3ccccn3)C2)O1	none (no result: Beta2AR agonist, V-ATPase pHluor, Granule exo inh, T cell modulator, MPTP block)
CC(NC(=O)OCc1ccccc1)P(=O)(Oc1ccccc1)Oc1ccccc1 (stereo unspecified)	none (no result: Beta2AR agonist, V-ATPase pHluor, Granule exo inh, T cell modulator, MPTP block)
O=c1[nH]c(O)c(/C=C2/C=CC(c3cc(Cl)ccc3Cl)=N2)c(=O)[nH]1	Granule exo inh 92
C=C1C(=O)OC2CC(C)C3C=CC(=O)C3(C)C(O)C12 (stereo unspecified)	none (no result: rCAG RNA binder, T cell modulator)
O=[N+]([O-])c1ccc(Cl)c([N+](=O)[O-])c1	Beta2AR agonist 59
O=C1C(=O)c2ccccc2-c2ccccc21	Beta2AR agonist 103, Granule exo inh 85
Cc1ccc(/C=C2\C(=O)NC(=O)N(CCc3ccc(F)cc3)C2=O)s1	Granule exo inh 92
C/C(=N\NC(=O)c1ccncc1)c1c(O)n(Cc2ccccc2)c(=O)[nH]c1=O	none
O=C1NC(=O)C(=Cc2ccc(-c3ccc(Cl)cc3)o2)C(=O)N1	Beta2AR agonist 60 (no result: rCAG RNA binder)
C=CCN1C(=O)NC(=O)/C(=C/C=C/c2ccccc2)C1=O	Beta2AR agonist 75 (no result: T cell modulator)
N#CC(C#N)=NNc1ccc(S(N)(=O)=O)cc1	rCAG RNA binder 67
O=C1NC(=O)C(=Cc2ccc(Sc3ccccc3)o2)C(=O)N1	Granule exo inh 98
